Measured values as given in ChEMBL document CHEMBL1128693, “Novel cytotoxic 3'-(tert-butyl) 3'-dephenyl analogs of paclitaxel and docetaxel” (J Med Chem, 1995).
In brackets after ≈: the same amount, converted by molar mass.

What was measured:
[1] = target: T1, Tubulin (Bos taurus) (UniProt Q6B856+Q862L2+Q862F3); assay: Promotion of tubulin polymerization
[2] = tested on: B16; assay: The compound was tested for Cytotoxic concentration against B16 melanoma cells.; assay type: functional; conditions: Mus musculus, B16, read-out: ED50
[3] = Water solubility relative to Paclitaxel solubility; assay type: ADME; conditions: buffer
Method in brief: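 Solubility in water by HPLC on a phenyl column: mobile phase A, 50% methanol/50% water; mobile phase B, acetonitrile. About 0.4 mg compound placed in 9 mL water in a 10 mL volumetric flask, sonicated 15 min in cold water. Quantified against a methanol standard curve (about 0.5 mg/mL serially diluted) of concentration vs HPLC peak area. Reported in µg/mL and as a ratio to paclitaxel solubility.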

[4] = Water solubility of the compound; assay type: ADME; conditions: read-out: S
Method in brief: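 Aqueous solubility by HPLC on a phenyl column. Mobile phases were 50% methanol/water and acetonitrile. The standard curve came from about 0.5 mg sample in 1 mL methanol with serial dilutions, plotting concentration against HPLC peak area. For samples, about 0.4 mg was placed in 9 mL water and sonicated 15 min in a cold-water bath.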

[5] = tested on: B16; assay: The compound was tested for Cytotoxic concentration against B16 melanoma cells relative to paclitaxel; assay type: functional; conditions: Mus musculus, B16, read-out: ED50
[6] = target: T1, Tubulin (Bos taurus); assay: ED50 relative to paclitaxel in promoting tubulin polymerization
[7] = Ratio of ED50 in microtubule assembly in presence of paclitaxel to only compound; assay type: functional
Method in brief: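 Bovine brain tubulin purified by three temperature-dependent assembly-disassembly cycles plus phosphocellulose-biogel P-10 chromatography, cleared at 27000g for 10 min. Varied compound levels incubated with 10 μM tubulin and 0.5 mM GTP in PEM buffer (0.1 M Pipes pH 6.9, 1 mM MgSO₄, 1 mM EGTA), 37 °C, 15 min. Spun at 40000g for 4 min; supernatant protein by Bradford. […] Ratio against paclitaxel ED50.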

Row | ED50 [1] | Ratio [3] | solubility [4] | ED50 [6] | Structure (SMILES) | EC50 [2] | EC50 [5] | Ratio [7]
1 | 800 nM | 90 | 27 µg/mL (≈ 34.3 µM) | 930 nM | CCCCOC(=O)N[C@H]([C@@H](O)C(=O)O[C@H]1C[C@@]2(O)[C@@H](OC(=O)c3ccccc3)[C@@H]3[C@]4(OC(C)=O)CO[C@@H]4C[C@H](O)[C@@]3(C)C(=O)[C@H](O)C(=C1C)C2(C)C)C(C)(C)C | 64 nM | 31.3 nM | 
2 | 500 nM | 93 | 28 µg/mL (≈ 35.5 µM) | 930 nM | CC(=O)O[C@@]12CO[C@@H]1C[C@H](O)[C@@]1(C)C(=O)[C@H](O)C3=C(C)[C@@H](OC(=O)[C@H](O)[C@@H](NC(=O)OCC(C)C)C(C)(C)C)C[C@@](O)([C@@H](OC(=O)c4ccccc4)[C@H]21)C3(C)C |  |  | 
3 | 500 nM | 87 | 26 µg/mL (≈ 33.1 µM) | 1050 nM | CC(=O)O[C@@]12CO[C@@H]1C[C@H](O)[C@@]1(C)C(=O)[C@H](O)C3=C(C)[C@@H](OC(=O)[C@H](O)[C@@H](NC(=O)CC(C)(C)C)C(C)(C)C)C[C@@](O)([C@@H](OC(=O)c4ccccc4)[C@H]21)C3(C)C | 104 nM | 29 nM | 
4 | 3200 nM |  |  | 900 nM | CC(=O)O[C@@]12CO[C@@H]1C[C@H](O)[C@@]1(C)C(=O)[C@H](O)C3=C(C)[C@@H](OC(=O)[C@H](O)[C@@H](/N=C(/S)NC(C)(C)C)C(C)(C)C)C[C@@](O)([C@@H](OC(=O)c4ccccc4)[C@H]21)C3(C)C | > 1000 nM | 24.4 nM | 3.6
5 |  | 1 | 0.3 µg/mL (≈ 0.351 µM) |  | CC(=O)O[C@H]1C(=O)[C@@]2(C)[C@H]([C@H](OC(=O)c3ccccc3)[C@]3(O)C[C@H](OC(=O)[C@H](O)[C@@H](NC(=O)c4ccccc4)c4ccccc4)C(C)=C1C3(C)C)[C@]1(OC(C)=O)CO[C@@H]1C[C@@H]2O [PACLITAXEL] |  |  | 
6 | 330 nM | 4.7 | 1.4 µg/mL (≈ 1.74 µM) | 1040 nM | CC(=O)O[C@@]12CO[C@@H]1C[C@H](O)[C@@]1(C)C(=O)[C@H](O)C3=C(C)[C@@H](OC(=O)[C@H](O)[C@@H](NC(=O)Nc4ccccc4)C(C)(C)C)C[C@@](O)([C@@H](OC(=O)c4ccccc4)[C@H]21)C3(C)C | 18.8 nM | 26.8 nM | 
7 | 510 nM | 17 | 5 µg/mL | 1140 nM | CC(=O)O[C@@]12CO[C@@H]1C[C@H](O)[C@@]1(C)C(=O)[C@H](O)C3=C(C)[C@@H](OC(=O)[C@H](O)[C@@H](NC(=O)OC(C)(C)C)c4ccccc4)C[C@@](O)([C@@H](OC(=O)c4ccccc4)[C@H]21)C3(C)C.O.O.O [DOCETAXEL] | 11 nM | 27 nM | 0.45

Continued, molecule first:

Row | Structure (SMILES) | ED50 [1] | Ratio [3] | solubility [4] | ED50 [6] | EC50 [2] | EC50 [5] | Ratio [7]
8 | CC(=O)O[C@@]12CO[C@@H]1C[C@H](O)[C@@]1(C)C(=O)[C@H](O)C3=C(C)[C@@H](OC(=O)[C@H](O)[C@@H](NC(=O)OC(C)(C)C)C(C)(C)C)C[C@@](O)([C@@H](OC(=O)c4ccccc4)[C@H]21)C3(C)C | 350 nM | 93 | 28 µg/mL (≈ 35.5 µM) | 930 nM | 12.5 nM | 31.3 nM | 
9 | CC(=O)O[C@@]12CO[C@@H]1C[C@H](O)[C@@]1(C)C(=O)[C@H](O)C3=C(C)[C@@H](OC(=O)[C@H](O)[C@@H](NC(=O)c4ccccc4)C(C)(C)C)C[C@@](O)([C@@H](OC(=O)c4ccccc4)[C@H]21)C3(C)C | 1700 nM | 9.3 | 2.8 µg/mL (≈ 3.54 µM) | 930 nM |  |  | 
10 | CC(=O)O[C@@]12CO[C@@H]1C[C@H](O)[C@@]1(C)C(=O)[C@H](O)C3=C(C)[C@@H](OC(=O)[C@H](O)[C@@H](NC(=O)C(C)(C)C)C(C)(C)C)C[C@@](O)([C@@H](OC(=O)c4ccccc4)[C@H]21)C3(C)C | 1350 nM |  |  | 1050 nM | 930 nM | 29 nM | 1.3
11 | CC(=O)O[C@@]12CO[C@@H]1C[C@H](O)[C@@]1(C)C(=O)[C@H](O)C3=C(C)[C@@H](OC(=O)[C@H](O)[C@@H](NC(=O)NC(C)(C)C)C(C)(C)C)C[C@@](O)([C@@H](OC(=O)c4ccccc4)[C@H]21)C3(C)C | 630 nM | 97 | 29 µg/mL (≈ 36.9 µM) | 1050 nM | 26 nM | 29 nM | 
12 | CC(=O)O[C@@]12CO[C@@H]1C[C@H](O)[C@@]1(C)C(=O)[C@H](O)C3=C(C)[C@@H](OC(=O)[C@H](O)[C@@H](NC(=O)Oc4ccccc4)C(C)(C)C)C[C@@](O)([C@@H](OC(=O)c4ccccc4)[C@H]21)C3(C)C | 1300 nM |  |  | 930 nM | > 1000 nM | 31.3 nM | 1.4
13 | CCCCCCOC(=O)N[C@H]([C@@H](O)C(=O)O[C@H]1C[C@@]2(O)[C@@H](OC(=O)c3ccccc3)[C@@H]3[C@]4(OC(C)=O)CO[C@@H]4C[C@H](O)[C@@]3(C)C(=O)[C@H](O)C(=C1C)C2(C)C)C(C)(C)C | 2100 nM |  |  | 930 nM | 370 nM | 31.3 nM | 2.3
14 | CCC(C)(C)OC(=O)N[C@H]([C@@H](O)C(=O)O[C@H]1C[C@@]2(O)[C@@H](OC(=O)c3ccccc3)[C@@H]3[C@]4(OC(C)=O)CO[C@@H]4C[C@H](O)[C@@]3(C)C(=O)[C@H](O)C(=C1C)C2(C)C)C(C)(C)C | 420 nM | 87 | 26 µg/mL (≈ 32.4 µM) | 930 nM | 18 nM | 31.3 nM | 
